Results as given in ChEMBL document CHEMBL3627702, “Navigating CYP1A Induction and Arylhydrocarbon Receptor Agonism in Drug Discovery. A Case History with S1P1 Agonists” (J Med Chem, 2015).

Columns and labels:
[1] = test system: CYP1A1; test: Induction of CYP1A1 mRNA expression in rat hepatocytes at 10 uM by Taqman analysis relative to control; assay type: ADME, cell-based, Hepatocyte; details: read-out: FC
[2] = test system: CYP1A2; test: Induction of CYP1A2 mRNA expression in rat hepatic microsomes at 30 mg/kg, po QD for 7 days relative to control; assay type: ADME, organism-based, Liver; details: read-out: FC
Outline: (§1)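 Male rats dosed orally once daily for 7 days. Hepatic mRNA measured by Taqman and expressed as fold induction versus control animals.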

[3] = test system: CYP1A1; test: Induction of CYP1A1 mRNA expression in rat hepatic microsomes at 30 mg/kg, po QD for 7 days relative to control; assay type: ADME, organism-based, Liver; details: read-out: FC; outline: as §1
[4] = test system: CYP1A2; test: Induction of CYP1A2 mRNA expression in rat hepatocytes at 10 uM by Taqman analysis relative to control; assay type: ADME, cell-based, Hepatocyte; details: read-out: FC
[5] = test system: CYP1A2; test: Induction of CYP1A2 mRNA expression in human hepatocytes at 10 uM relative to control; assay type: ADME, cell-based, Hepatocyte; details: read-out: FC
[6] = target: T1, CYP1A2 (Homo sapiens, UniProt P05177); test: Induction of CYP1A2-mediated 7-ethoxyresorufin O-deethylase activity in human hepatocytes at 5 uM after 10 mins by fluorescence assay relative to control; assay type: ADME, cell-based, Hepatocyte; details: probe 7-ethoxyresorufin, read-out: FC
T1 sequence (P05177 whole entry): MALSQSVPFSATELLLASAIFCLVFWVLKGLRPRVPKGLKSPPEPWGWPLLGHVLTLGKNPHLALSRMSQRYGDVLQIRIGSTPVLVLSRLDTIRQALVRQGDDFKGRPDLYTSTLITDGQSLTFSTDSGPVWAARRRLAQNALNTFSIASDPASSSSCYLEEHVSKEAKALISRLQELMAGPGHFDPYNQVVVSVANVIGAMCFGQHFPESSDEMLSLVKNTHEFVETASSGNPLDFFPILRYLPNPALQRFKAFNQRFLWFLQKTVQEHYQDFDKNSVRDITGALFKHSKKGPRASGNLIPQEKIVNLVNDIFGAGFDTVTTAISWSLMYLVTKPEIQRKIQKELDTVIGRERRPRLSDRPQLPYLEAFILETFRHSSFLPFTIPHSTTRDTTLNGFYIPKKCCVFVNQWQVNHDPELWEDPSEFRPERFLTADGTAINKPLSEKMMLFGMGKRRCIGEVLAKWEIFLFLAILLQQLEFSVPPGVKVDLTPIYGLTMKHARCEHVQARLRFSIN
Outline: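 Human hepatocytes were treated for 48 h (re-dosed at 24 h), washed, then incubated with 0.5 μM ethoxyresorufin in serum-free medium for 10 min at 37 °C. Resorufin fluorescence read at Ex 530/Em 590 nm. Rate in fluorescence units/min expressed as fold over solvent control.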

[7] = test system: CYP1A1; test: Induction of CYP1A1 mRNA expression in Sprague-Dawley rat hepatic microsomes at 30 mg/kg, po QD for 4 days relative to control; assay type: ADME, organism-based, Liver; details: read-out: FC
Outline: (§2)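 Male CD rats (226–325 g, n = 3) were dosed by oral gavage once daily for 4 days as a 1% w/v aqueous methylcellulose suspension (3–6 mg/mL, 5 mL/kg). At the end of the study, a left lateral liver lobe section was placed in RNALater and homogenised in TRIzol. RNA was purified, DNase-treated and converted to cDNA, and Cyp1a1 was read on low-density TaqMan arrays.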

[8] = Oral bioavailability in CD rat at 3 mg/kg; assay type: ADME, organism-based; details: in vivo
Outline: (§3)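 Male CD rats cannulated in the femoral and jugular veins, n = 3, crossover design. Day 1: 1 h iv infusion at 1 mg/kg (0.2 mg/mL in ≤5% DMSO/≥95% 10% Kleptose in saline, 5 mL/kg/h). Day 2: oral gavage at 3 mg/kg (0.6 mg/mL in 1% methylcellulose, 5 mL/kg). Blood assayed by LC–MS/MS after acetonitrile precipitation.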

[9] = Lipophilicity, log D of the compound at pH 7.4; assay type: physicochemical; details: buffer
[10] = test system: CYP1A2; test: Induction of CYP1A2 mRNA expression in Sprague-Dawley rat hepatic microsomes at 30 mg/kg, po QD for 4 days relative to control; assay type: ADME, organism-based, Liver; details: read-out: FC
[11] = test system: Rattus norvegicus; test: Dose normalized AUC in Sprague-Dawley rat at 30 mg/kg, po QD measured on day 1; assay type: ADME, organism-based; details: in vivo
Outline: (§4)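 Male CD rats (226−325 g), n = 3, given the compound once daily by oral gavage for 4 days. Vehicle was 1% (w/v) methylcellulose aq suspension at 3−6 mg/mL, dosed at 5 mL/kg (target 15−30 mg/kg). Tail vein blood was taken on days 1 and 4 up to 24 h postdose. Blood was diluted 1:1 with water, extracted by acetonitrile protein precipitation and analysed by LC−MS/MS against calibration standards in diluted blood.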

[12] = Cmax in Sprague-Dawley rat at 30 mg/kg, po QD measured on day 4; assay type: ADME, organism-based; design: dose 30 mg/kg, route oral; details: in vivo; outline: as §4
[13] = test system: Rattus norvegicus; test: Dose normalized AUC in Sprague-Dawley rat at 30 mg/kg, po QD measured on day 4; assay type: ADME, organism-based; details: in vivo; outline: as §4
[14] = AUC in Sprague-Dawley rat at 30 mg/kg, po QD measured on day 4; assay type: ADME, organism-based; details: in vivo; outline: as §4
[15] = AUC in Sprague-Dawley rat at 30 mg/kg, po QD measured on day 1; assay type: ADME, organism-based; details: in vivo; outline: as §4
[16] = Cmax in Sprague-Dawley rat at 30 mg/kg, po QD measured on day 1; assay type: ADME, organism-based; design: dose 30 mg/kg, route oral; details: in vivo; outline: as §4
[17] = test system: Rattus norvegicus; test: Dose normalized AUC in Sprague-Dawley rat at 15 mg/kg, po QD measured on day 4; assay type: ADME, organism-based; details: in vivo; outline: as §4
[18] = test system: CYP1A2; test: Induction of CYP1A2 mRNA expression in Sprague-Dawley rat hepatic microsomes at 15 mg/kg, po QD for 4 days relative to control; assay type: ADME, organism-based, Liver; details: read-out: FC
[19] = Cmax in Sprague-Dawley rat at 15 mg/kg, po QD measured on day 1; assay type: ADME, organism-based; design: dose 15 mg/kg, route oral; details: in vivo; outline: as §4
[20] = test system: CYP1A1; test: Induction of CYP1A1 mRNA expression in Sprague-Dawley rat hepatic microsomes at 15 mg/kg, po QD for 4 days relative to control; assay type: ADME, organism-based, Liver; details: read-out: FC; outline: as §2
[21] = AUC in Sprague-Dawley rat at 15 mg/kg, po QD measured on day 4; assay type: ADME, organism-based; details: in vivo; outline: as §4
[22] = Cmax in Sprague-Dawley rat at 15 mg/kg, po QD measured on day 4; assay type: ADME, organism-based; design: dose 15 mg/kg, route oral; details: in vivo; outline: as §4
[23] = Dissociation constant, pKa of the compound; assay type: physicochemical
[24] = test system: Rattus norvegicus; test: Dose normalized AUC in Sprague-Dawley rat at 15 mg/kg, po QD measured on day 1; assay type: ADME, organism-based; details: in vivo; outline: as §4
[25] = AUC in Sprague-Dawley rat at 15 mg/kg, po QD measured on day 1; assay type: ADME, organism-based; details: in vivo; outline: as §4
[26] = AUC in Sprague-Dawley rat at 25 mg/kg, po QD measured on day 4; assay type: ADME, organism-based; details: in vivo; outline: as §4
[27] = Volume of distribution at steady state in CD rat at 1 mg/kg, iv; assay type: ADME, organism-based; details: in vivo, read-out: Vdss; outline: as §3
[28] = Cmax in Sprague-Dawley rat at 25 mg/kg, po QD measured on day 1; assay type: ADME, organism-based; design: dose 25 mg/kg, route oral; details: in vivo; outline: as §4
[29] = Blood clearance in CD rat at 1 mg/kg, iv; assay type: ADME, organism-based
Outline: (§5)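 Male CD rats carried femoral vein (dosing) and jugular vein (sampling) cannulae and recovered at least 2 days. They received a 1 h iv infusion at 5 mL kg−1 h−1, target 1 mg/kg, at 0.2 mg/mL in DMSO/10% Kleptose in saline (≤5%:≥95%). pH was adjusted to 8.0 if needed and the solution filtered. Definitive studies used n = 3 in crossover; others used single animals.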

[30] = Half life in CD rat at 1 mg/kg, iv; assay type: ADME, organism-based; details: in vivo; outline: as §5
[31] = test system: Rattus norvegicus; test: Dose normalized AUC in Sprague-Dawley rat at 25 mg/kg, po QD measured on day 1; assay type: ADME, organism-based; details: in vivo; outline: as §4
[32] = test system: CYP1A2; test: Induction of CYP1A2 mRNA expression in Sprague-Dawley rat hepatic microsomes at 25 mg/kg, po QD for 4 days relative to control; assay type: ADME, organism-based, Liver; details: read-out: FC
[33] = test system: CYP1A1; test: Induction of CYP1A1 mRNA expression in Sprague-Dawley rat hepatic microsomes at 25 mg/kg, po QD for 4 days relative to control; assay type: ADME, organism-based, Liver; details: read-out: FC; outline: as §2
[34] = AUC in Sprague-Dawley rat at 25 mg/kg, po QD measured on day 1; assay type: ADME, organism-based; details: in vivo; outline: as §4
[35] = test system: Rattus norvegicus; test: Dose normalized AUC in Sprague-Dawley rat at 25 mg/kg, po QD measured on day 4; assay type: ADME, organism-based; details: in vivo; outline: as §4
[36] = Cmax in Sprague-Dawley rat at 25 mg/kg, po QD measured on day 4; assay type: ADME, organism-based; design: dose 25 mg/kg, route oral; details: in vivo; outline: as §4

Work on Cc1c(-c2noc(-c3ccc(OC(C)C)c(C#N)c3)n2)ccc2c1CCN(CCC(=O)O)C2 yielded a fold induction at 10 µM [1] of less than 1, a fold induction at 168 h [2] of 1 and a fold induction at 168 h [3] of 3. It also gave a fold induction at 10 µM [4] of less than 1, a fold induction at 10 µM [5] of 0.2 and a fold induction at 10 min, 5 µM [6] of 1.1.
CC(C)Oc1ccc(-c2nc(-c3ccc4c(c3)CCN(C(CO)CO)CC4)no2)cc1C#N gave a fold induction at 96 h [7] of 604, a bioavailability [8] of 68% and a logD [9] of 2.78. For the same compound, the fold induction at 96 h [10] was 7.3, the AUC/dose [11] was 48 kg·min/L and the Cmax [12] was 1380 ng/mL. For the same compound, the AUC/dose [13] was 59 kg·min/L, the AUC [14] was 23100 ng·h/mL and the AUC [15] was 23000 ng·h/mL. The Cmax [16] was 1600 ng/mL.
Work on Cc1c(-c2noc(-c3ccc(OC(C)C)c(C#N)c3)n2)ccc2c1CCN(C(CO)CO)C2 yielded a fold induction at 96 h [7] of 1.4, a logD [9] of 2.76 and a fold induction at 96 h [10] of 1.5. For the same compound, the AUC/dose [11] was 9 kg·min/L, the Cmax [12] was 790 ng/mL and the AUC/dose [13] was 16 kg·min/L. The AUC [14] was 7640 ng·h/mL, the AUC [15] was 4420 ng·h/mL and the Cmax [16] was 440 ng/mL.
CC(C)Oc1ccc(-c2nc(-c3cccc4c3CCN(C(CO)CO)C4)no2)cc1C#N gave an AUC/dose [17] of 56 kg·min/L, a fold induction at 96 h [18] of 2 and a Cmax [19] of 900 ng/mL. It also gave a fold induction at 96 h [20] of 1.6, a logD [9] of 2.58 and an AUC [21] of 13900 ng·h/mL. It also gave a Cmax [22] of 940 ng/mL, a pKa [23] of 7.3 and an AUC/dose [24] of 48 kg·min/L. For the same compound, the AUC [25] was 12100 ng·h/mL.
For Cc1c(-c2noc(-c3ccc(OC(C)C)c(C#N)c3)n2)ccc2c1OCCN(C(CO)CO)C2, the AUC [26] was 12600 ng·h/mL, the Vd [27] was 4 L/kg and the Cmax [28] was 870 ng/mL. It also gave a bioavailability [8] of 69%, a clearance [29] of 54 mL/min/kg and a half-life [30] of 1 h. For the same compound, the logD [9] was 2.86, the AUC/dose [31] was 22 kg·min/L and the fold induction at 96 h [32] was 2. The pKa [23] was 6.3, the fold induction at 96 h [33] was 40 and the AUC [34] was 8840 ng·h/mL. For the same compound, the AUC/dose [35] was 30 kg·min/L and the Cmax [36] was 1140 ng/mL.
For Cc1c(-c2noc(-c3ccc(OC(C)C)c(C#N)c3)n2)ccc2c1CCN(C[C@H](O)CO)C2, the fold induction at 96 h [7] was 64, the logD [9] was 2.7 and the pKa [23] was 7.7. For the same compound, the fold induction at 96 h [10] was 10, the AUC/dose [11] was 9 kg·min/L and the Cmax [12] was 500 ng/mL. It also gave an AUC/dose [13] of 9 kg·min/L, an AUC [14] of 3600 ng·h/mL and an AUC [15] of 4440 ng·h/mL. The Cmax [16] was 770 ng/mL.
